Experimental data taken from publication PMC6339461 (Bioorganic & medicinal chemistry letters, 2018).
Entries after “also recorded” stand apart in the source; their conditions may differ.

Experiments:
[1] = parallel artificial membrane permeability assay; assay type: in vitro ADME; settings: for permeability, result in words: PAMPA
[2] = tested on: HepG2; test: cytotoxicity in HepG2 cells; assay type: cell-based; settings: concentrations up to 100 μM
[3] = tested on: HeLa; test: cytotoxicity in HeLa cells; assay type: cell-based; settings: concentrations up to 100 μM
[4] = solubility in DMSO and buffer; assay type: physicochemical; settings: in both DMSO and buffer; compared with hit 7a
[5] = molecular target: T1, TDP2 (Danio rerio, UniProt Q5XJA0); test: fluorescence-based biochemical assay measuring the catalytic activity of TDP2
T1 sequence (Q5XJA0 121-369): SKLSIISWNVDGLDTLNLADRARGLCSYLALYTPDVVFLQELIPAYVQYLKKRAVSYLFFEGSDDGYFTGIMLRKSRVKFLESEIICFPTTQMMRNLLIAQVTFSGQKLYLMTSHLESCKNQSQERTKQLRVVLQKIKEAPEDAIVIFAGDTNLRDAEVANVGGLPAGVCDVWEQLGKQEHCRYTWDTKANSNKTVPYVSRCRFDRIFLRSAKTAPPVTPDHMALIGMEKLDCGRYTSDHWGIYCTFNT
In short: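 TDP2 catalytic activity measured with a fluorescence read-out. IC50 values are the mean of three independent experiments, each run in triplicate.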

Row | SMILES | permeability, result in words [1] | cytotoxicity in HepG2, result in words [2] | cytotoxicity in HeLa, result in words [3] | other results
1 | O=C(Nc1nc2cc(-c3ccccc3)ccn2n1)c1cccc(Cl)c1 [Compound 17e] | borderline Pe value; also recorded: good cellular permeability | no cytotoxicity | no cytotoxicity | Pe value, times higher than that of 1 ([1]; relative to 1): about 10 times; permeability in PAMPA, fold higher than the hit compound ([1]; relative to hit compound): 6 fold
2 | O=C(Nc1nc2cc(-c3ccccc3)ccn2n1)c1cccc([N+](=O)[O-])c1 [Compound 17a] | – | – | – | solubility profile, result in words [4]: better solubility profile
3 | O=C(Nc1nc2cc(-c3cccnc3)ccn2n1)c1cccc(Cl)c1 [Compound 17z] | good cellular permeability; also recorded: excellent cell permeability | no cytotoxicity | no cytotoxicity | fold increase in permeability versus 17e ([1]; relative to 17e): 7 fold
4 | O=C(Nc1nc2cc(-c3ccccc3)ccn2n1)c1ccc(F)cc1Cl [Compound 17o] | – | – | – | TDP2 inhibition, result in words [5]: further reduced activity
